Bioassay records as filed in PubChem BioAssay.
NPY-Y1 antag: NPY-Y1 receptor antagonists, primary screen, cell-based | AID 1040, 2008 | 200,000 compounds, 1% hits | HEK293-CNG Y1 cells, membrane potential fluorescence; NPY at EC95, then isoproterenol | inhibition, % at 3.6 µM;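 active means inhibition above the campaign mean inhibition of all tested compounds plus 3 SD, cut at about 20% in these data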;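 further: 0% = DMSO wells given NPY plus isoproterenol and 100% = isoproterenol alone without NPY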
Target sequence (P25929 whole entry, looked up): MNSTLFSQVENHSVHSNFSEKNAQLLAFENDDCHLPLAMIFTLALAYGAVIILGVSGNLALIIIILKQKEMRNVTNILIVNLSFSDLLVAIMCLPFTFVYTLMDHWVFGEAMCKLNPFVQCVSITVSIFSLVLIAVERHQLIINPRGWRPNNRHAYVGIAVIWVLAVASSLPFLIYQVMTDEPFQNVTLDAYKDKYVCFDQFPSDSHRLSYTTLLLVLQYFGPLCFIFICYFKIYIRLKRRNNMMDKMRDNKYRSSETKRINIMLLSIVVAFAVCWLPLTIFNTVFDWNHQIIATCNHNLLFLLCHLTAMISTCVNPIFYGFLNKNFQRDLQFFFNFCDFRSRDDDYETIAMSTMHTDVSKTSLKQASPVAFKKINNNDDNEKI
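Benchmarks – high control isoproterenol alone, low control NPY with isoproterenol · Material – HEK293 Y1/CNG channel cell line · Times – dye 3 h, compound 60 min room temperature, stimulation 45 min · Probe or stimulus – NPY (25 nM), isoproterenol (1 µM), Ro 20-1724 (25 µM) · Evaluation – % inhibition of NPY effect · Signal – fluorescence, membrane potential probe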
NPY Y2 blocker: NPY-Y2 receptor antagonists, primary screen, cell-based. Neuropeptide Y receptor type 2 (Homo sapiens), P49146. NPY-Y2 expressing cells, antagonist mode. inhibition, % at 2.7 µM. 140,000 compounds, 0.99% hits;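 further: 0% = vehicle with agonist challenge and 100% = reference antagonist with challenge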
NPY-Y1 PAM-ag: NPY-Y1 receptor potentiators or agonists, primary screen, cell-based; Neuropeptide Y receptor type 1 (Homo sapiens), P25929; NPY-Y1 expressing cells, potentiator/agonist activation; activation, % at 3.6 µM; 220,000 compounds, 0.37% hits; in the data active means activation above about 33%, passing the limit was not always enough;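 further: cells stimulated with NPY at EC10 then isoproterenol at EC100; 0% = low agonist plus stimulus and 100% = saturating agonist plus stimulus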
bCat nuc transl: modulators of beta-catenin nuclear translocation, primary screen, imaging, HeLa cells, immunofluorescence, high-content; 190,000 compounds, 0.3% hits; AID 1665, 2009; nuclear translocation activity, % at 5 µM;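 active means nuclear translocation activity above 50% at 5 µM, with a well cell count of 50 or more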;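 further: per-cell ratio of nuclear to cytoplasmic median beta-catenin stain intensity; plate controls were DMSO negative control for no effect and GSK-3 inhibitor IX positive control for full effect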
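assay system = human HeLa cells, endogenous beta-catenin | times = compound treatment 24 h, 37°C, 5% CO2 | detection = Anti-beta-catenin immunofluorescence on PFA-fixed, Triton-permeabilized cells, DAPI nuclei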
MT stabilizer: microtubule stabilizers in HeLa cells, primary screen, imaging, high-content imaging; HeLa tubulin immunostaining HCS, 24 h; share of cells brighter than vehicle mean+2SD; % tubulin-high responders, % at 10 µM; 200,000 compounds, 0.83% hits;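 active means plate Z-score above 3 for both tubulin-high and condensed-nucleus cell shares, with cell loss under 80%, at 10 µM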;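 further: anti alpha tubulin signal scored within the nucleus-defined area of each cell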
NPY-Y2 PAM-ag: NPY-Y2 potentiators or agonists, primary screen, cell-based | cells expressing NPY-Y2, potentiator/agonist read-out | activation, % at 3.6 µM | 220,000 compounds, 0.45% hits; in the data active means activation above about 27%;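 further: cells stimulated with NPY near EC25 plus isoproterenol at EC100; 0% = vehicle plus submaximal agonist and 100% = vehicle plus saturating agonist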
NPY1 antag conf: NPY-Y1 receptor antagonists, retest of hits, confirmation, HEK293-CNG cells, membrane potential fluorescence, triplicate | cAMP; NPY challenge against isoproterenol-raised cAMP | 1,200 compounds, 21% hits | inhibition, % at 3.6 µM | AID 1254, 2008 | shares compounds with NPY-Y1 antag; in the data active means inhibition above about 20%;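 further: 0% = vehicle with agonist plus stimulus and 100% = stimulus alone without agonist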
NPY2 antag ctr: NPY-Y2 receptor antagonists, selectivity check, confirmation, counter-screen for NPY-Y1 antagonist project, HEK293-CNG cells, membrane potential fluorescence, triplicate; inhibition, % at 3.6 µM; shares compounds with NPY-Y1 antag; antagonism; cells given NPY, then isoproterenol; 1,200 compounds, 28% hits;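 further: 0% = DMSO with agonist challenge and 100% = reference antagonist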
* hit, by the source's call; · = no result shown; ! = not confirmed by another sample. Shown are actives, neighbours in structure and some others; about 2.6% of the full set was active somewhere. Unless noted, no stated cut-off is given here; in the data, active means inhibition above about 17%; inactive means the rest.

SMILES	NPY-Y1 antag	NPY Y2 blocker	NPY-Y1 PAM-ag	bCat nuc transl	MT stabilizer	NPY-Y2 PAM-ag	NPY1 antag conf	NPY2 antag ctr
O=C(O)/C=C/C(=O)Nc1ccccc1SC(F)(F)F	2	1	-12	-2	6	7	·	·
O=C(COC(=O)COc1ccc2ccccc2c1)NCC(F)(F)F	29*	·	-50	1	4	-32	18	13
Cc1cc(C)cc(NC(=O)c2oc3ccccc3c2COc2ccccc2)c1	23*	-1	-31	-6	2	-18	5	12
CC1(C)CC(=O)C(CC(=O)Nc2cc(C(F)(F)F)ccc2Cl)C(=O)C1	13	·	-7	0	1	-15	·	·
N[C@@H](Cc1cc(I)c(Oc2ccc(O)c(I)c2)c(I)c1)C(=O)O	59*!	4	12	2	4	9	-3	2
O=C(Nc1ccc(Cl)cc1F)c1ccc(COc2c(F)c(F)c(F)c(F)c2F)o1	15	16	-21	-2	2	-20	·	·
COc1ccc(C(=O)C2CCCN(Cc3cccn3-c3ccc(Cl)cn3)C2)c(OC)c1 (centres undefined)	50*	·	-26	0	4	7	29*	31*
CCCCNC(=O)c1onc(CSc2ccc(Cl)cc2)c1C(=O)O	21*	17	-34	0	2	-47	23*	12
O=S1(=O)CCC(SCc2nc3sccn3c2Br)C1 (centres undefined)	14	1	2	-2	1	0	·	·
CCC1(C(=O)c2ccccc2)C(c2ccc([N+](=O)[O-])cc2)C1(C(=O)OC)C(=O)OC (centres undefined)	22*	9	-34	·	3	-8	7	4
COc1ccc(OC)c(Nc2cc(-c3ccccc3)nc(N)n2)c1	42*	7	-33	·	8	-7	2	13
COc1ccccc1N1CCN(C2CCN(C(=O)COc3ccccc3)CC2)CC1	3	·	-15	-2	7	-15	·	·
O=c1cnn([C@@H]2O[C@H](CO)[C@@H](O)[C@H]2O)c(=O)[nH]1	70*	-1	2	·	3	-2	-1	1
Cc1ccc(CN2C3=NCCN3c3ccccc32)cc1	17	·	-21	0	2	-13	·	·
Cc1cc(C)c(C#N)c(SCC(=O)c2cc(C)n(CCc3ccccc3)c2C)n1	24*	1	-10	-2	4	4	10	11
COc1ccccc1-n1c(=O)c(C#N)c(-c2ccc([N+](=O)[O-])cc2)c2cc(C(=O)c3cc(F)ccc3O)cnc21	-2	·	19	-4	2	0	·	·
C=CCc1cc(OC)ccc1OCC(O)CN1CCN(c2ccc(OC)cc2)CC1 (centres undefined)	5	4	20	2	2	4	·	·
O=C(NCc1ccco1)C1CCN(S(=O)(=O)c2ccc(-n3cnnn3)cc2)CC1	21*	2	-6	-5	2	5	0	3
O=[N+]([O-])c1ccc(C2CCCC/C2=N\OCc2cccc(F)c2)c([N+](=O)[O-])c1 (centres undefined)	31*	0	-37	5	2	-12	11	11
C=CCNC(=S)N/N=C/c1ccc(C(C)(C)C)cc1	23*	·	-28	-1	1	-34	11	6
COCCN1C(=O)C(=O)/C(=C(/O)c2ccc(S(=O)(=O)N3CCOCC3)cc2)C1c1cccc(Cl)c1 (centres undefined)	·	·	6	0	·	-8	·	·
CCN(CC)S(=O)(=O)c1ccc2[nH]cc(C(=O)NCCN3CCCCCC3)c(=O)c2c1	21*	-2	-19	-1	4	-8	0	1
Cc1ccccc1Oc1cc(NC(=O)Cn2cnc([N+](=O)[O-])c2)cc([N+](=O)[O-])c1	25*	·	32	-6	2	16	-5	-5
CCOC(=O)c1c(NC(=O)C2COc3ccccc3O2)sc2c1CCN(Cc1ccccc1)C2 (centres undefined)	22*	5	-64	0	3	-16	23*	20*
CCOC(=O)C1(CC2CCCCO2)CCN(Cc2nccn2-c2cccc(C)c2)CC1 (centres undefined)	8	·	1	-3	3	-4	·	·
SMILES	NPY-Y1 antag	NPY Y2 blocker	NPY-Y1 PAM-ag	bCat nuc transl	MT stabilizer	NPY-Y2 PAM-ag	NPY1 antag conf	NPY2 antag ctr
CC(/C=C1\SC(=S)N(CCC(=O)Nc2nc(C)cs2)C1=O)=C\c1ccccc1	·	·	-2	0	·	6	·	·
COc1ccc(CN(C(=O)c2nsc(Cl)c2Cl)C(C(=O)NC2CCCCC2)c2ccc(OC)cc2)cc1 (centres undefined)	22*	17	-24	·	2	-24	20	16
Cc1nc2nc(SCC(=O)O)nn2c(C)c1Cc1ccccc1Cl	23*	·	-28	1	4	-12	12	6
CC(C)N1C(=O)C(Cc2nc3ccccc3c(=O)n2-c2ccccc2)c2ccccc21 (centres undefined)	22*	2	-57	6	3	-30	14	18*
CCC(=O)N(CCC(Cc1ccccc1)c1ccco1)Cc1ccco1 (centres undefined)	42*	·	-24	-1	2	-15	13	7
CC(C)=C(NC(=O)c1ccccc1)C(=O)N1CCOCC1	22*	2	13	-3	4	13	-2	0
CCCCNC(=O)N1CCc2ccccc2C1	5	1	-6	1	2	9	·	·
CCCCn1c(SCC(=O)NC(C)CC)nc2ccc(N3CCOCC3)cc2c1=O (centres undefined)	23*	2	5	·	3	8	-1	3
CC(C)(C)NC(=O)NC(=O)COC(=O)c1ccc(OC(F)(F)F)cc1	5	4	-17	3	3	-6	·	·
C=CCNC(=O)c1onc(CSc2ccc(Cl)cc2)c1C(=O)O	22*	10	-9	-2	3	-24	15	11
CCCn1c(SCC(=O)Nc2ccccc2N2CCCCC2)nc2c1c(=O)n(C)c(=O)n2C	26*	11	-33	·	4	-12	15	13
CC1(C)Cc2c(sc3c2c2ncnn2c2nnc(SCC(=O)NCc4ccco4)n32)CO1	-9	-1	11	-2	2	9	·	·
Cc1ccc(CNC(=O)CCC2CCCN(Cc3c(C)nn(C(C)C)c3C)C2)o1 (centres undefined)	5	·	4	-4	3	-5	·	·
O=C(Nc1ccc(F)cc1F)c1csc(-c2ccncc2)n1	-1	·	-1	-5	1	-8	·	·
CCOC(=O)[C@H]1NN=C(C(=O)OC)[C@@H]1c1ccccc1	3	2	-10	0	7	7	·	·
COC(=O)c1ccc(COc2ccc(/C=N/NC(N)=S)cc2)o1	·	·	15	-1	·	3	·	·
